Source: PubChem (Johns Hopkins Ion Channel Center)
Sampled rows, rich in hits. Any-hit rate of the full collection: about 3.1%.
KCNQ1 inh = inhibitors of human KCNQ1 channel, primary screen, cell-based, thallium flux, high-throughput; B-score at 10 µM; CHO-K1 KCNQ1, FluxOR thallium flux fluorescence; stronger effect = higher value; hit rate 1.3% among 310,000; Potassium voltage-gated channel subfamily KQT member 1 (Homo sapiens), P51787;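 active means compounds whose thallium flux B-score, printed positive for inhibition, exceeds three library SD while starting fluorescence stays within three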;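 further: channel opened by potassium depolarization with thallium stimulus after 20 min compound exposure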
KCNK3 block = human KCNK3 channel inhibitors, primary screen, CHO cells, FluxOR thallium flux, B-score; Potassium channel subfamily K member 3 (Homo sapiens), O14649; FluxOR fluorescence; stronger effect = lower value; B-score at 10 µM; hit rate 0.84% among 340,000; AID 602410, 2012;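 active means B-score under library mean minus 4 SD, starting fluorescence ratio at most library mean plus 5 SD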;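 further: more negative B-score means stronger inhibition of thallium flux through KCNK3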
KCNK9 inh = KCNK9 potassium channel inhibitors, primary screen, HEK293 cells, thallium flux | Potassium channel subfamily K member 9 (Homo sapiens), Q9NPC2 | FluxOR thallium flux fluorescence; stronger effect = lower value | B-score at 10 µM | hit rate 1.2% among 310,000;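 active means ratio B-score over 3 SD below the library mean, with starting fluorescence within 5 SD of its mean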;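 further: negative B-score means less thallium flux so channel inhibition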
KCNQ1 pot = potentiators or activators of KCNQ1 channel, primary screen, cell-based, thallium flux, high-throughput; AID 2648, 2010; B-score at 10 µM; CHO-K1 KCNQ1, thallium flux FluxOR fluorescence; stronger effect = higher value; hit rate 0.35% among 310,000;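 active means fluorescence ratio B-score, a plate-corrected score, at least three library SD, with initial intensity B-score within 5 SD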
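Test system: CHO-K1 cells stably expressing KCNQ1 / Medium: assay buffer / Also added: depolarizing K+/Tl+ stimulus, K2SO4 and Tl2SO4 each 12.5 mM in 5x stock / Incubation: 90 min dye loading and 20 min compound exposure, both at room temperature / Signal: thallium influx via FluxOR fluorescence, kinetic imaging / Evaluation: B score of baseline-normalized fluorescence ratio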
hERG rescue = hERG rescue from dofetilide block, primary screen, cell-based, CHO-hERG, FluxOR thallium flux, dofetilide IC70 | hit rate 0.51% among 310,000 | activation (rescue from dofetilide block), less the hit threshold, % at 10 µM | dofetilide IC70 present | Voltage-gated inwardly rectifying potassium channel KCNH2 (Homo sapiens), Q12809 | AID 1511, 2009;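 active means activation above the mean of controls blocked by dofetilide plus 5 SD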;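 further: thallium influx through hERG after potassium depolarization seen as dye fluorescence rise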
KCNK9 inh conf = KCNK9 potassium channel inhibitors, confirmation, HEK293 cells, thallium flux, duplicate. inhibition, % at 10 µM. AID 492992, 2010. shares compounds with KCNK9 inh. hit rate 43% among 4,900. FluxOR thallium flux fluorescence;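 active means thallium signal inhibited by more than 5 SD of the compound-free buffer control wells, on both duplicate plates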
Kir21 sel = mouse Kir2.1 channel inhibition, confirmation, selectivity assay for KCNK9 modulator project, cell-based, HEK293, thallium flux; shares compounds with KCNK9 inh; Kir2.1 cells, FluxOR thallium flux fluorescence; inhibition, % at 10 µM; hit rate 4% among 4,900;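 active means thallium signal drop more than 5 SD beyond the mean of the no-compound control wells, seen in both duplicate plates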;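 further: signal is fluorescence rise after thallium addition divided by baseline fluorescence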
KCNK9 uninduced = thallium flux in non-induced HEK293 cells, confirmation, counter-screen for KCNK9 inhibitor project, cell-based, second counter screen, non-induced KCNK9-HEK293; shares compounds with KCNK9 inh; FluxOR thallium flux; inhibition, % at 10 µM; hit rate 40% among 4,900;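 active means thallium signal drop beyond 5 SD of the untreated control mean, on both duplicate plates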
A number is an active result.

`CSCCC(NC(=O)c1ccco1)C(=O)NCCc1ccc(Cl)cc1` (centres undefined) gave KCNK3 block inactive.
Screening CCNC(=O)/C(C#N)=C/c1c(N2CCN(c3ccc(OC)cc3)CC2)nc2c(C)cccn2c1=O returned KCNQ1 inh inactive, KCNK3 block inactive, KCNK9 inh inactive, KCNQ1 pot inactive and hERG rescue inactive.
CN(C)c1cc(N/N=C/c2ccccc2C(F)(F)F)nc(N(C)C)n1 was read as KCNQ1 inh inactive, KCNK3 block inactive, KCNK9 inh inactive, KCNQ1 pot inactive, hERG rescue inactive, KCNK9 inh conf inactive, Kir21 sel inactive and KCNK9 uninduced inactive.
`COc1ccccc1C(=O)NNC(=O)c1ccc(Cl)cc1` gave KCNQ1 inh inactive, KCNK3 block inactive, KCNK9 inh inactive, KCNQ1 pot inactive and hERG rescue inactive.
Screening NS(=O)(=O)c1cccc(NC(=O)CSc2nc3ccccc3c(=O)n2Cc2ccco2)c1 returned KCNK3 block inactive.
For CC/C(=N\N=C1\SC(C)C(=O)N1Cc1ccco1)c1ccccc1 (centres undefined) the results were KCNQ1 inh inactive, KCNK3 block inactive, KCNK9 inh inactive, KCNQ1 pot inactive, hERG rescue inactive, KCNK9 inh conf inactive, Kir21 sel inactive and KCNK9 uninduced 26%.
`CCOc1cc(C)c(C(C)C)cc1S(=O)(=O)N1CC(C)OC(C)C1` (centres undefined) gave KCNQ1 inh inactive, KCNK3 block inactive, KCNK9 inh inactive, KCNQ1 pot inactive and hERG rescue inactive.
`Nn1c(SCC(=O)Nc2ccccc2)nnc1C1CCCCC1` gave KCNQ1 inh inactive, KCNK3 block inactive, KCNK9 inh inactive, KCNQ1 pot inactive and hERG rescue inactive.
Screening COc1ccc(Cl)cc1C(=O)NNC(=O)CNC(=O)c1ccc(C)s1 returned KCNK3 block inactive.
Screening CC1=NN(c2ccccc2)C(=O)/C1=C/c1ccc(-c2ccc(C)c(C(=O)O)c2)o1 returned KCNQ1 inh inactive, KCNK3 block inactive, KCNK9 inh inactive, KCNQ1 pot inactive, hERG rescue 16.1, KCNK9 inh conf inactive, Kir21 sel inactive and KCNK9 uninduced inactive.
`O=C(NN1C(=O)c2ccccc2C1=O)C1C2CCCCC21` (centres undefined) gave KCNQ1 inh inactive, KCNK3 block inactive, KCNK9 inh inactive, KCNQ1 pot inactive, hERG rescue inactive, KCNK9 inh conf inactive, Kir21 sel inactive and KCNK9 uninduced inactive.
For c1ccc(Cn2nnnc2C(c2cccs2)N2CCc3ccccc3C2)cc1 (centres undefined) the results were KCNQ1 inh inactive, KCNK3 block inactive, KCNK9 inh -11.7, KCNQ1 pot inactive, hERG rescue inactive, KCNK9 inh conf inactive, Kir21 sel inactive and KCNK9 uninduced 32.0%.
Screening COc1cccc(COc2ccc3c(C)c(Cc4ccccc4)c(=O)oc3c2)c1 returned KCNQ1 inh inactive, KCNK3 block inactive, KCNK9 inh inactive, KCNQ1 pot inactive and hERG rescue inactive.
Cc1ccc(NC(=O)CN2C(=O)S/C(=C/c3ccc(-c4cccc(C(=O)O)c4)o3)C2=O)cc1 was read as KCNK3 block inactive.
Screening OC1CCC(NC(=S)Nc2ccc(SC(F)F)cc2)CC1 (centres undefined) returned KCNQ1 inh inactive, KCNK3 block inactive, KCNK9 inh inactive, KCNQ1 pot inactive and hERG rescue inactive.
Screening CC(CCCCCCCCC(=O)O)N(CCO)C(=O)OC(C)(C)C (centres undefined) returned KCNK3 block inactive.
For CCCCCCn1nc(C(=O)Nc2nc3c(s2)CCCC3)c2ccccc2c1=O the results were KCNQ1 inh inactive, KCNK3 block inactive, KCNK9 inh -13, KCNQ1 pot inactive, hERG rescue inactive, KCNK9 inh conf 58%, Kir21 sel inactive and KCNK9 uninduced inactive.
Screening O=C1COc2ccc(NC(=O)c3ccccc3C(=O)O)cc2N1 returned KCNQ1 inh inactive, KCNK3 block inactive, KCNK9 inh inactive, KCNQ1 pot inactive and hERG rescue inactive.
`Cc1ccc(S(=O)(=O)NN2C(=O)/C(=C\c3ccc(Cl)cc3)SC2=S)cc1` gave KCNQ1 inh inactive, KCNK3 block inactive, KCNK9 inh inactive, KCNQ1 pot inactive and hERG rescue inactive.
Screening N=c1c2c(n(Cc3ccc(Cl)c(Cl)c3)c3c1CCC3)CCCC2 returned KCNQ1 inh inactive, KCNK3 block inactive, KCNK9 inh inactive, KCNQ1 pot inactive and hERG rescue inactive.
`COC(=O)N/N=C/c1c(C)nn(-c2cccc(Cl)c2)c1Cl` gave KCNQ1 inh inactive, KCNK3 block inactive, KCNK9 inh -8.3, KCNQ1 pot inactive, hERG rescue inactive, KCNK9 inh conf 42%, Kir21 sel inactive and KCNK9 uninduced 28%.
`COc1ccccc1C/C(N)=N/OC(=O)COc1ccc(C)cc1C` gave KCNQ1 inh inactive, KCNK3 block inactive, KCNK9 inh inactive, KCNQ1 pot inactive, hERG rescue inactive, KCNK9 inh conf inactive, Kir21 sel inactive and KCNK9 uninduced inactive.
CN1CCN(C(=S)c2ccc(-c3cc(Cl)ccc3Cl)o2)CC1 was read as KCNQ1 inh inactive, KCNK3 block inactive, KCNK9 inh inactive, KCNQ1 pot inactive and hERG rescue inactive.
Cc1nn(-c2ccccc2)c(Cl)c1/C=C1\SC(=S)N(CCCCCC(=O)O)C1=O was read as KCNQ1 inh inactive, KCNK3 block inactive, KCNK9 inh inactive, KCNQ1 pot inactive, hERG rescue inactive, KCNK9 inh conf inactive, Kir21 sel inactive and KCNK9 uninduced inactive.
Screening CN(CCCC(=O)Nc1ccc(OC(F)F)cc1)S(=O)(=O)c1ccc(F)cc1 returned KCNQ1 inh inactive, KCNK3 block inactive, KCNK9 inh inactive, KCNQ1 pot inactive and hERG rescue inactive.
Screening CC1=C(C(=O)Nc2ccccc2)C(c2ccco2)NC(=S)N1 (centres undefined) returned KCNQ1 inh inactive, KCNK3 block inactive, KCNK9 inh inactive, KCNQ1 pot inactive and hERG rescue inactive.
